These results are taken from ChEMBL document CHEMBL4196085, “Structure-guided design of potent and permeable inhibitors of MERS coronavirus 3CL protease that utilize a piperidine moiety as a novel design element” (Eur J Med Chem, 2018).

Data set [1] has as its target Replicase polyprotein 1ab (Feline coronavirus (strain FIPV WSU-79/1146) (FCoV), UniProt Q98VG9). The experiment in a line: Inhibition of Feline infectious peritonitis virus 3CL protease using Dabcyl-KTSAVLQ/SGFRKME-Edans as substrate incubated for 30 mins followed by substrate addition measured after 1 hr by FRET assay. The essentials: (§1)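 Purified recombinant 3CLpro of FIPV, MERS-CoV or SARS-CoV was preincubated 30 min at 37 °C with serial compound dilutions or DMSO. Buffer: 20 mM HEPES pH 8, 200 mM NaCl, 0.4 mM EDTA, 60% glycerol, 6 mM DTT. Substrate was then added and fluorescence read 1 h later (ex 360/em 460 nm), minus no-protease background. IC50 came from variable-slope fits, at least two determinations.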

Data set [2] has as its target Replicase polyprotein 1ab (Severe acute respiratory syndrome-related coronavirus, UniProt P0C6X7). The experiment in a line: Inhibition of SARS coronavirus 3CL protease using Dabcyl-KTSAVLQ/SGFRKME-Edans as substrate incubated for 30 mins followed by substrate addition measured after 1 hr by FRET assay. The method, boiled down: as §1
In data set [3] the target is Replicase polyprotein 1ab (Middle East respiratory syndrome-related coronavirus (isolate UnitedKingdom/H123990006/2012) (Betacoronavirus England 1) (Humancoronavirus EMC), UniProt K9N7C7). The experiment in a line: Inhibition of Middle East respiratory syndrome-related coronavirus 3CL protease using Dabcyl-KTSAVLQ/SGFRKME-Edans as substrate incubated for 30 mins followed by substrate addition measured after 1 hr by FRET assay. The essentials: as §1
Sequence of Replicase polyprotein 1ab (Middle East respiratory syndrome-related coronavirus (isolate UnitedKingdom/H123990006/2012) (Betacoronavirus England 1) (Humancoronavirus EMC), UniProt K9N7C7) (K9N7C7 3248-3553 limits assumed): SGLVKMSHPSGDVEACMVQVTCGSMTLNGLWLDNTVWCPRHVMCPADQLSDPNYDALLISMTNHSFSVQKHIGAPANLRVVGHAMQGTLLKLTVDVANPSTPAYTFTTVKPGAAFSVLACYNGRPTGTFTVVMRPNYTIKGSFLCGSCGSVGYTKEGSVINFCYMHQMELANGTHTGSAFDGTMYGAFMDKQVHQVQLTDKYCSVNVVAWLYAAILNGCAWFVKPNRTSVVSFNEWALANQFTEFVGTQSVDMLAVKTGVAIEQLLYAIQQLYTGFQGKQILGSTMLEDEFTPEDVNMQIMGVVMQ

A short description of data set [4]: Cytotoxicity against mouse CCL-9.1 assessed as reduction in cell viability after 72 hrs by CytoTox 96 nonradioactive cytotoxicity assay. The following applies: CCL-9.1 cells. The essentials:
(§2)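 Confluent Vero81, CRFK or CCL9.1 cells were exposed to compound at 1–100 μM for 72 h. Cytotoxicity was read with the CytoTox 96 nonradioactive kit. CC50 was taken as the dose giving 50% cell death, averaged over at least two determinations.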

A short description of data set [5]: Cytotoxicity against African green monkey Vero81 cells assessed as reduction in cell viability after 72 hrs by CytoTox 96 nonradioactive cytotoxicity assay. Type of data set: cell-based. The settings on record: chlorocebus sabaeus. The essentials:
as §2

The subject of data set [6] is Feline infectious peritonitis virus. The experiment in a line: Antiviral activity against Feline infectious peritonitis virus infected in […] cells assessed as reduction in viral titer after 48 hrs. Type of data set: functional, organism-based. The settings on record: Alphacoronavirus 1, 48 h.
Data set [7] has as its system Middle East respiratory syndrome-related coronavirus. The experiment in a line: Antiviral activity against Middle East respiratory syndrome-related coronavirus infected in African green monkey Vero81 cells assessed as reduction in viral titer after 48 hrs. Type of data set: functional, organism-based.
The nature of data set [8]: Cytotoxicity against cat CRFK cells assessed as reduction in cell viability after 72 hrs by CytoTox 96 nonradioactive cytotoxicity assay. It counts as cell-based, Felis catus. The method, boiled down: as §2
Data set [9] is described as follows: Selectivity index, ratio of CC50 for African green monkey Vero81 cells to IC50 for Middle East respiratory syndrome-related coronavirus. It counts as toxicity. The following applies: read-out: Ratio CC50/IC50.

Broadly, the IC50 is the concentration at which inhibition is half-maximal. The term CC50 denotes the concentration at which the toxic effect on the cells reaches its halfway point. The term EC50 denotes the concentration at which the effect is half-maximal.

Structures are written as SMILES.

Sequence of Replicase polyprotein 1ab (Feline coronavirus (strain FIPV WSU-79/1146) (FCoV), UniProt Q98VG9) (Q98VG9 2904-3205 limits assumed): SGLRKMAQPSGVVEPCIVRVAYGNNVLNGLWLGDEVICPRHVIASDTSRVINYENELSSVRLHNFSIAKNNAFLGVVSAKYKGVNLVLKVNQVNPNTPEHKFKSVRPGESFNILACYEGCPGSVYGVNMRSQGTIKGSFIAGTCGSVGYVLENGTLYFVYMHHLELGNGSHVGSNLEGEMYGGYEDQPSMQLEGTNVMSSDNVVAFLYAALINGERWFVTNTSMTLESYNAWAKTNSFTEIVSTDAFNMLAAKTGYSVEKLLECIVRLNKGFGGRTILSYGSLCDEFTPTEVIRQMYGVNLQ

In the case of `CCC1(OC(=O)N[C@@H](CC(C)C)C(=O)N[C@H](C=O)C[C@@H]2CCNC2=O)CCN(C(=O)OC(C)(C)C)CC1`, the IC50 in data set [1] was found to be 5500 nM; in data set [2], 5500 nM; in data set [3] it was 6100 nM.
`CC(C)C[C@H](NC(=O)OC1(Cc2ccccc2)CCN(C(=O)OC(C)(C)C)CC1)C(=O)N[C@H](C=O)C[C@@H]1CCNC1=O`: the figures for the IC50 in [1], in data set [2] and in data set [3] were 1600 nM, 5200 nM and 800 nM, respectively.
For `CC(C)C[C@H](NC(=O)OC1(Cc2ccccc2)CCN(C(=O)OC(C)(C)C)CC1)C(=O)N[C@@H](C[C@@H]1CCNC1=O)C(O)S(=O)(=O)O` (some centres not stated), the CC50 at 72 h in [4], in data set [5] and in data set [8] was more than 100000 nM each time. Further, the IC50 turned out to be 2100 nM in [1], 6300 nM in data set [2] and 700 nM in data set [3]. Further, the concentration for a half-maximal effect (EC50) in data set [6] worked out at 100 nM; in [7] it was 800 nM.
Regarding `CCC1(OC(=O)N[C@@H](CC(C)C)C(=O)N[C@@H](C[C@@H]2CCNC2=O)C(O)S(=O)(=O)O)CCN(C(=O)OC(C)(C)C)CC1` (some centres not stated), the concentration for half-maximal inhibition (IC50) in data set [1] was 6700 nM; in [2], 4100 nM; in [3], 7500 nM.
For `CC(C)C[C@H](NC(=O)OC1CCN(S(C)(=O)=O)CC1)C(=O)N[C@@H](C[C@@H]1CCNC1=O)C(O)S(=O)(=O)O` (some centres not stated) the same measures were 2300 nM, 42100 nM and 600 nM.
Regarding `CC(C)C[C@H](NC(=O)OC1CCN(C(=O)OC(C)(C)C)CC1)C(=O)N[C@@H](C[C@@H]1CCNC1=O)C(O)S(=O)(=O)O` (some centres not stated), the 50% cytotoxic concentration (CC50) at 72 h in data set [4], in data set [5] and in data set [8] was more than 100000 nM each time. The IC50 is 2400 nM in [1], 5100 nM in data set [2] and 400 nM in data set [3]. The half-maximal effective concentration (EC50) was 1500 nM in [6] and 500 nM in data set [7]. In addition, in data set [9], the selectivity ratio is more than 250.
With `CC(C)C[C@H](NC(=O)OC1(Cc2ccccc2)CCN(S(C)(=O)=O)CC1)C(=O)N[C@H](C=O)C[C@@H]1CCNC1=O`, the IC50 in data set [1] was determined as 800 nM; in data set [2], 3900 nM; in [3] it was 700 nM.
Consider `CC(C)C[C@H](NC(=O)OC1CCN(S(C)(=O)=O)CC1)C(=O)N[C@H](C=O)C[C@@H]1CCNC1=O`, for which the IC50 is 3500 nM in data set [1], 28800 nM in [2] and 700 nM in data set [3].
Consider `CC(C)C[C@H](NC(=O)OC1(Cc2ccccc2)CCN(S(C)(=O)=O)CC1)C(=O)N[C@@H](C[C@@H]1CCNC1=O)C(O)S(=O)(=O)O` (some centres not stated), for which the half-maximal inhibitory concentration (IC50) in [1] came to 1100 nM; in data set [2] it was 4300 nM; in data set [3], 900 nM.
For `CCOC(=O)N1CCC(OC(=O)N[C@@H](CC(C)C)C(=O)N[C@H](C=O)C[C@@H]2CCNC2=O)CC1` the same measures were 1300 nM, 3200 nM and 600 nM.
In the same order, the values of `CC(C)C[C@H](NC(=O)OC1CCN(C(=O)OC(C)(C)C)CC1)C(=O)N[C@H](C=O)C[C@@H]1CCNC1=O` are 800 nM, 2100 nM and 600 nM.
In the same order, the values of `CCOC(=O)N1CCC(OC(=O)N[C@@H](CC(C)C)C(=O)N[C@@H](C[C@@H]2CCNC2=O)C(O)S(=O)(=O)O)CC1` (some centres not stated) are 1100 nM, 8800 nM and 500 nM.
